Source: PubChem BioAssay (several laboratories)
In the library only some 5.7% were active in any assay of this set; here they are far more common.
CSC inhib: cancer stem cell viability inhibitors, primary screen, luminescence | cancer stem cell-like cells viability | 1.1% of 300,000 active | inhibition, % at 7.5 µM; in the data active = inhibition above about 75%; tested in HMLE shEcad cells
SKKanGAS inh: S. pyogenes SKKanGAS growth inhibitors in kanamycin, primary screen, streptokinase expression inhibitor project, SKKanGAS strain, BacTiter-Glo luminescence; 6 h; inhibition, % at 7.5 µM; 1.3% of 300,000 active;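 active = mean replicate score, as percent of positive control median, at least 50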;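 note: strain carries kanamycin resistance gene driven by streptokinase promoter and grows in 40 µg/ml kanamycin; loss of luminescence reflects streptokinase promoter inhibition or plain growth inhibition; 0% = median of DMSO wells and 100% = positive control at its reference dose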
Calb FLC: C. albicans growth inhibition with fluconazole, primary screen, CaCi-2 strain, Alamar Blue fluorescence; C. albicans CaCi-2 (fluconazole-resistant clinical isolate) + fluconazole, 48 h; growth inhibition, % (no concentration beside the values); 0.57% of 300,000 active;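 active = growth inhibition above about 58% in most replicates, limit read from the data, passing the limit was not always enough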;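 note: all wells also contain fluconazole at 8 µg/ml as a sub-toxic cotreatment; 0% = median of DMSO wells and 100% = median of geldanamycin control wells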
Mdm2-MdmX inh: inhibitors of human Mdm2-MdmX association, primary screen, cell-based, luminescence, split luciferase, SaOS-2, uHTS; Protein Mdm4 (Homo sapiens) + E3 ubiquitin-protein ligase Mdm2 (Homo sapiens), …; SaOS-2 split-luciferase Mdm2/MdmX complementation; inhibition, % at 8 µM; 3% of 330,000 active;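 active = inhibition of at least 50% at 8 µM in the primary screen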
T cruzi repl: inhibitors of intracellular T. cruzi growth, primary screen, luminescence, NIH3T3 host cells. T. cruzi beta-gal in NIH3T3, 90 h. inhibition, % (test concentration not listed). 1.4% of 300,000 active. AID 1885, 2009;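 active = mean inhibition across valid replicates above about 55%, limit read from the data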;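 note: signal also drops with host cell toxicity which is not excluded here; 0% = plate median of DMSO wells and 100% = zero luminescence signal; higher percent means less beta-gal luminescence so fewer parasites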
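Test system: β-gal T. cruzi (Tulahuen C4) inside NIH/3T3 cells / Quantity: 5,000 cells/well / Measured by: luminescence from GalScreen with 0.05% NP40, read after 60 min / Medium: DMEM plus 2% FBS / Measure: parasite load inhibition, % / Reagent: Tulahuen C4 trypomastigotes, 5000/well / Schedule: co-culture of at least 90 h after 3 h attachment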
Beta apoptosis: inhibitors of cytokine-induced beta cell apoptosis, primary screen, luminescence; INS-1E cytokine-induced death, ATP luminescence, 48 h; percent of positive-control rescue, neutral wells zero; protection from apoptosis, % (concentration not given with the values); 0.8% of 300,000 active; AID 435005, 2010;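 active = Every replicate reaches about 75%, or at least half do and their mean reaches it too, limit read from the data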;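 note: 0% = cytokine-treated negative control wells and 100% = positive control rescue; higher means more ATP so stronger rescue from cytokine killing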
An asterisk follows results filed as active.

How did C/C(=N\Nc1cc(N2CCCCC2)nc(C)n1)c1ccc(Br)cc1 do in these assays?
CSC inhib: 105.0*; SKKanGAS inh: 81.7*; Calb FLC: -0.3; Mdm2-MdmX inh: 38.7; T cruzi repl: 72.0*; Beta apoptosis: 59.8

How did O=C1C(=O)N(c2ccccn2)C(c2ccc(F)cc2)/C1=C(/O)c1ccc(Br)cc1 (configuration not stated) do in these assays?
CSC inhib: 6.3; SKKanGAS inh: 6.0; Calb FLC: 0.7; Mdm2-MdmX inh: -9.8; T cruzi repl: -16.1

What do the screens show for `CCN(CC)CCN(C(=O)c1cc2ccccc2cc1OC)c1nc2ccc(F)cc2s1`?
CSC inhib: 44.8; SKKanGAS inh: 5.5; Calb FLC: 2.1; Mdm2-MdmX inh: 29.4; T cruzi repl: 41.1; Beta apoptosis: 3.9

How did CCCCn1nc(C(=O)Nc2ccccc2N2CCCC2)c2ccccc2c1=O do in these assays?
Mdm2-MdmX inh: -19.5; Beta apoptosis: 20.9

Results for COc1cccc(/C=N/Nc2ccnc(=O)[nH]2)c1O ?
CSC inhib: 9.4; SKKanGAS inh: -4.1; Calb FLC: 37.6; Mdm2-MdmX inh: 34.8; T cruzi repl: -13.1; Beta apoptosis: 92.7*

What do the screens show for `COc1cccc(/C=N/NC(=O)c2nnn(-c3nonc3N)c2CN(C)c2ccccc2)c1`?
CSC inhib: -2.6; SKKanGAS inh: 15.3; Calb FLC: 13.8; Mdm2-MdmX inh: -0.3; T cruzi repl: -4.8; Beta apoptosis: 0.2

Results for COc1ccc(/C=C2\C(=O)c3ccccc3OC2c2ccccc2)cc1 (configuration not stated) ?
CSC inhib: 82.0*; SKKanGAS inh: 13.9; Calb FLC: -14.7; Mdm2-MdmX inh: 37.5; T cruzi repl: -9.0; Beta apoptosis: 25.4

How did Cc1ccc(NC(=O)Cc2nn(C)c(=O)c3ccccc23)cc1F do in these assays?
CSC inhib: -9.5; SKKanGAS inh: 5.9; Calb FLC: -4.4; Mdm2-MdmX inh: 20.3; T cruzi repl: -36.2; Beta apoptosis: 86.4*

What do the screens show for `COc1ccc(N2C(=O)CSC(c3ccccc3)C2=O)cc1` (configuration not stated)?
CSC inhib: 24.5; SKKanGAS inh: -1.5; Calb FLC: 16.6; Mdm2-MdmX inh: 2.6; T cruzi repl: -6.1; Beta apoptosis: -1.4

What do the screens show for `COc1ccccc1C(CNC(=O)c1cccc(NS(=O)(=O)c2ccc(C)c(F)c2)c1)N1CCCC1` (configuration not stated)?
CSC inhib: -6.1; SKKanGAS inh: -7.0; Calb FLC: -9.9; Mdm2-MdmX inh: 32.3; T cruzi repl: 4.6; Beta apoptosis: 3.6

Results for Cc1ccc(S(=O)(=O)C2C(=O)N(C)C3(C)CC2c2ccccc2O3)cc1 (configuration not stated) ?
SKKanGAS inh: -2.8; Calb FLC: 8.7; Mdm2-MdmX inh: -2.3; T cruzi repl: 1.7

Results for c1ccc(Nc2nc3ccccc3[nH]2)nc1 ?
CSC inhib: 5.1; SKKanGAS inh: 62.2*; Calb FLC: -9.1; Mdm2-MdmX inh: -17.2; T cruzi repl: 11.2

How did CC(C)NC(=O)COC(=O)c1ccc(Cl)c(S(N)(=O)=O)c1 do in these assays?
CSC inhib: -10.9; SKKanGAS inh: -7.5; Calb FLC: -4.8; Mdm2-MdmX inh: 18.1; T cruzi repl: -10.9; Beta apoptosis: 2.1

How did O=C(CSc1ncnc2c1nnn2Cc1ccc(F)cc1)NC1CCCCC1 do in these assays?
CSC inhib: -5.9; SKKanGAS inh: -4.8; Calb FLC: -34.4; Mdm2-MdmX inh: 17.5; T cruzi repl: 78.8*; Beta apoptosis: -19.9

How did CC(C)=CCc1c(O)cc2c(=O)c3ccc(O)cc3oc2c1O do in these assays?
CSC inhib: 82.7*; SKKanGAS inh: 15.5; Calb FLC: 0.9; Mdm2-MdmX inh: -56.6; T cruzi repl: -0.8; Beta apoptosis: -1.8

How did Cc1nn(Cc2ccc(Cl)c(Cl)c2)c(C)c1NC(=O)c1cc(-c2ccc3c(c2)OCO3)on1 do in these assays?
CSC inhib: 80.6*; SKKanGAS inh: 33.7; Calb FLC: -12.4; Mdm2-MdmX inh: 33.7; T cruzi repl: inconclusive; Beta apoptosis: 18.7
